From ChEMBL document CHEMBL4808167, “Design, Synthesis, and Evaluation of Small Molecule Gαq/11 Protein Inhibitors for the Treatment of Uveal Melanoma” (J Med Chem, 2021)
Calls of active or inactive are those of the source. The calls are words filed in the database; no cut-off is given here. Starred links: 1 amine or outer side, 2 acyl side, 3 side chain; linkers in the order of their positions; H or OH if unused. Positions of bridges follow the written chain, without caps; N, C: chain ends. Non-standard residues stand in square brackets, D forms with d. Residues, ends and D or L forms follow the SMILES beside them. *: point of attachment. Leu(3R-OH,Nα-propionyl) = CCC(=O)N[C@H](C(=O)*)[C@H](O)C(C)C; X1 = CC(C)[C@@H](O[*:3])[C@H](N[*:1])C(=O)[*:2]; NMeT = CN[C@H](C(=O)O)[C@@H](C)O; dPhLac = O=C(O)[C@H](O)Cc1ccccc1; NMeA = CN[C@@H](C)C(=O)O; NMeDha = C=C(NC)C(=O)O

Columns and labels:
[1] = biological target: T1, GNAQ/GNA11 (Homo sapiens) (UniProt P50148+P29992); experiment: Inhibition of Galphaq/11 (unknown origin) expressed in CHO cells coexpressing M1 receptor assessed as reduction in carbachol-induced IP1 accumulation at 10 uM preincubated for 1 hr followed by carbachol stimulation and measured after 1 hr by HTRF assay relative to control; assay type: cell-based; conditions: time 2.0 hrs
[2] = Antiproliferative activity against human 92.1 cells assessed as inhibition of cell growth after 72 hrs by CCK8 assay; assay type: functional, cell-based; conditions: Homo sapiens, 921, 72 h
How it was run: (§1)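 92.1 or MP41 cells in RPMI-1640 with 10% FBS were seeded at 3 × 10³ cells/well. Exposed to serial concentrations for 72 h at 37 °C, 5% CO₂. CCK-8 added for 1−4 h, absorbance read at 450 nm. IC₅₀ from concentration−response curve fit, mean ± SD.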

[3] = Antiproliferative activity against human MP41 cells assessed as inhibition of cell growth after 72 hrs by CCK8 assay; assay type: functional, cell-based; conditions: MP41, 72 h; how it was run: as §1
[4] = biological target: T1, GNAQ/GNA11 (Homo sapiens); experiment: Binding affinity to Galphaq/11 (unknown origin) expressed in HEK293 cells cotransfected with AT1R/Galphaq-RLuc8/ Ggamma2-venus/Gbeta1 assessed as inhibition of Ang-II induced-BRET signal at 100 uM preincubated for 1 hr followed by Ang-II addition by BRET assay; assay type: cell-based
How it was run: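 HEK293 cells transiently transfected with AT₁R, Gαq-RLuc8, Gγ2-Venus and untagged Gβ1. Replated 24 h later, washed with HBS, starved 10 min, then pretreated with compound for 1 h at 37 °C. AngII added, followed by coelenterazine. BRET ratio taken as Venus emission (520−570 nm) over RLuc8 emission (370−480 nm). Mean ± SD, n = 3.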

CHO [5] = experiment: Induction of morphological changes in chinese hamster CHO cells overexpressing M1 receptor at 10 to 20 uM after 2 hrs by light microscopic analysis; assay type: cell-based, Cricetulus griseus; conditions: dose 10-20 µM
How it was run: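 CHO-M₁ cells were treated with compound at 10 or 20 μM for 2 h, and changes in cell morphology were examined by microscopy.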

CHO [6] = experiment: Cytotoxicity against chinese hamster CHO cells overexpressing M1 receptor assessed as cell viability at 1.25 to 20 uM after 2 to 24 hrs by CCK8 assay; assay type: cell-based, Cricetulus griseus; conditions: dose lower 1.25 µM, time lower 2 hrs, dose upper 20 µM, time upper 24 hrs
How it was run: (§2)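 CHO cells stably expressing the M₁ receptor were treated with a range of compound concentrations for 2 h or 24 h. Viability measured by CCK-8 and given as percentage. Mean ± SD of three independent experiments.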

CHO [7] = experiment: Cytotoxicity against chinese hamster CHO cells overexpressing M1 receptor assessed as cell viability at 5 uM after 2 hrs by CCK8 assay; assay type: cell-based, Cricetulus griseus; how it was run: as §2
[8] = biological target: T1, GNAQ/GNA11 (Homo sapiens); experiment: Inhibition of Galphaq/11 (unknown origin) expressed in HEK293 cells cotransfected with AT1R assessed as inhibition of Ang-II induced calcium release at 100 uM preincubated for 30 mins followed by Ang-II addition by Fluo-4AM dye based fluorescence assay; assay type: cell-based
How it was run: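 HEK293 cells transfected with AT₁R, washed in HBSS with 0.1% BSA and loaded with Fluo-4 AM for 1 h at 37 °C. Washed, then pretreated with compound at 100 μM for 30 min. AngII at varying concentrations added 20 s into the fluorescence recording. Mean ± SD, n = 3.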

921 [9] = experiment: Inhibition of cell migration in human 921 cells at 15 uM incubated for 48 hrs by transwell migration assay; assay type: functional, cell-based
How it was run: (§3)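 92.1 or MP41 cells (1 × 10⁴/well) seeded in serum-free medium in the upper transwell chamber, with 20% FBS medium below. Left overnight, then treated 48 h. Non-migrated cells swabbed off; cells on the lower side stained with crystal violet 30 min and counted by light microscopy (×40 for migration, ×100 for invasion). Mean ± SD, n = 3.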

MP41 [10] = experiment: Inhibition of cell migration in human MP41 cells at 15 uM incubated for 48 hrs by transwell migration assay; assay type: functional, cell-based
How it was run: (§4)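 Transwell migration: 92.1 and MP41 cells (RPMI-1640, 10% FBS) seeded 1 × 10⁴/well in upper chamber in serum-free medium, 20% FBS medium below; overnight at 37 °C, then compound for 48 h. Non-migrated cells swabbed off; lower cells crystal violet-stained 30 min, counted by light microscopy. Mean SD of three independent experiments.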

MP41 [11] = experiment: Inhibition of cell migration in human MP41 cells at 30 uM incubated for 48 hrs by Transwell migration assay; assay type: functional, cell-based; how it was run: as §4
921 [12] = experiment: Inhibition of cell invasion in human 921 cells at 5 to 15 uM incubated for 48 hrs by transwell assay; assay type: functional, cell-based; conditions: dose 5-15 µM; how it was run: as §3
MP41 [13] = experiment: Inhibition of cell invasion in human MP41 cells at 5 to 15 uM incubated for 48 hrs by transwell assay; assay type: functional, cell-based; conditions: dose 5-15 µM; how it was run: as §3
[14] = Antitumor activity against human MP41 cells xenografted in nude BALB/c mouse assessed as tumor growth inhibition at 10 mg/kg, ip administered for once daily for 21 days and measured every 3 days; assay type: functional; conditions: 504 h, time 21 day, read-out: TGI
How it was run: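 MP41 tumours were passaged subcutaneously mouse-to-mouse in nude BALB/c mice (6−8 weeks, 20−25 g). Tertiary recipients randomized, n = 8/group, given 10 or 30 (mg/kg)/d ip or vehicle for 21 days. Tumour size (V = A × B² × π/6, caliper) and body weight taken every 3 days; tumours excised and weighed on day 22. TGI computed versus the vehicle group.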

GNAQ/GNA11 [15] = biological target: T2, GNAQ/GNA11 (Homo sapiens, UniProt P50148+P29992); experiment: Inhibition of Galphaq/11 (unknown origin) expressed in CHO cells coexpressing M1 receptor assessed as reduction in carbachol-induced IP1 accumulation preincubated for 1 hr followed by carbachol stimulation and measured after 1 hr by HTRF assay; assay type: cell-based
T2 sequence (P50148 whole entry): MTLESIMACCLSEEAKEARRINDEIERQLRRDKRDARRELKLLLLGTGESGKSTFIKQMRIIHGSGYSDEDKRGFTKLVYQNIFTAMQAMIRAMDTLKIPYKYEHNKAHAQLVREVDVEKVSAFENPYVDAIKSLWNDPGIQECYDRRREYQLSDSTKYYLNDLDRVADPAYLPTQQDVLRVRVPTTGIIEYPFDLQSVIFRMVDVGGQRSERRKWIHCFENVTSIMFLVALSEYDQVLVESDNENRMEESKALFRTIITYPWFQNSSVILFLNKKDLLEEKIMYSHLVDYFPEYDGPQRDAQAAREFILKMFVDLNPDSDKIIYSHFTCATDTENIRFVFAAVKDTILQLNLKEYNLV
T2 sequence (P29992 whole entry): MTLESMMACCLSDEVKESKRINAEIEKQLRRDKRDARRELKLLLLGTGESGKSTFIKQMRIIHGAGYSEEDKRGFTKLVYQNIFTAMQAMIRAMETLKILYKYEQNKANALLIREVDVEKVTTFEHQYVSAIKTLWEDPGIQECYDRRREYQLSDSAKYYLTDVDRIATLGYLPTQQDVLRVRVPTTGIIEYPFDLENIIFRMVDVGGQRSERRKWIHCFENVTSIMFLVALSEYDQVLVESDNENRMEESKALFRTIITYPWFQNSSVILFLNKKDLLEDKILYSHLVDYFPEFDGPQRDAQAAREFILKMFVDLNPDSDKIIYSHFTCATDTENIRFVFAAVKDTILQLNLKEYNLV

GNAQ/GNA11 [16] = biological target: T2, GNAQ/GNA11; experiment: Inhibition of Galphaq/11 (unknown origin); assay type: protein assay
How it was run: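 Carbachol-stimulated IP₁ accumulation in CHO cells stably expressing the M₁ receptor, read by HTRF. Cells (2 × 10⁴/well) in assay buffer with 0.2% BSA were preincubated with compound for 1 h at 37 °C. Carbachol (final 9 μM, ~EC₈₀) was then added with LiCl (final 20 mM) for 1 h at 37 °C plus 1 h at room temperature. Values are % inhibition at 10 μM or IC₅₀, three independent experiments.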

| inhibition [1] [%] | SMILES | IC50 [2] [µM] | IC50 [3] [µM] | other results |
| --- | --- | --- | --- | --- |
| 32.6 | N[C@@H](CS)C(=O)N1CCn2cc(-c3ccccc3)nc2[C@@H]1CC1CCCCC1 | 4.8 | 2.3 | Activity [4]: Active; Activity [8]: inactive; inhibition 921 [9]: Active; inhibition (MP41 [10]): Active; inhibition (MP41 [11]): Active; inhibition 921 [12]: Active; inhibition (MP41 [13]): Active |
| 24.7 | N[C@@H](Cc1c[nH]cn1)C(=O)N1CCn2cc(-c3ccccc3)nc2[C@@H]1CC1CCCCC1 | 91.9 | > 100 |  |
| 22.5 | C[C@H](O)C(=O)N1CCn2cc(-c3ccccc3)nc2[C@@H]1CC1CCCCC1 | > 100 | 56.3 |  |
| 21.9 | NCC(=O)N1CCn2cc(-c3ccccc3)nc2[C@@H]1CC1CCCCC1 | 19.3 | > 100 |  |
| 29.3 | N[C@@H](CO)C(=O)N1CCn2cc(-c3ccccc3)nc2[C@@H]1CC1CCCCC1 | 78.4 | > 100 |  |

More lines, now with the values behind:

| SMILES | inhibition [1] [%] | IC50 [2] [µM] | IC50 [3] [µM] | other results |
| --- | --- | --- | --- | --- |
| N[C@H](CSSC[C@@H](N)C(=O)N1CCn2cc(-c3ccccc3)nc2[C@@H]1CC1CCCCC1)C(=O)N1CCn2cc(-c3ccccc3)nc2[C@@H]1CC1CCCCC1 | 25.8 | 6.8 | 10.5 | Activity [4]: Active; Activity (CHO [5]): Toxic; Activity (CHO [6]): Toxic; Activity (CHO [7]): Toxic; Activity [8]: inactive; inhibition 921 [9]: Active; inhibition (MP41 [10]): Active; inhibition (MP41 [11]): Active; inhibition 921 [12]: Active; inhibition (MP41 [13]): Active; inhibition in vivo at 10 mg/kg [14]: 35.9% |
| N[C@@H](Cc1ccc(O)cc1)C(=O)N1CCn2cc(-c3ccccc3)nc2[C@@H]1CC1CCCCC1 | 34 | 10.7 | 22.6 | IC50 (GNAQ/GNA11 [15]): 48.6 µM |
| CC(C)[C@@H]1c2nc(-c3ccccc3)cn2CCN1C(=O)[C@@H](N)CS | 48.4 | 62.7 | > 100 |  |
| C=C1C(=O)N[C@@H](C)C(=O)N(C)[C@@H](C)C(=O)N[C@@H]([C@H](OC(=O)[C@@H](NC(=O)CC)[C@H](O)C(C)C)C(C)C)C(=O)N(C)[C@@H]([C@@H](C)OC)C(=O)O[C@H](C(C)C)[C@H](NC(C)=O)C(=O)O[C@H](Cc2ccccc2)C(=O)N1C (Ac-[X1][dPhLac][NMeDha]A[NMeA][X1](Leu(3R-OH,Nα-propionyl))[NMeT](Me); ester 1-C) |  |  |  | IC50 (GNAQ/GNA11 [16]): 0.032 µM |
| O=C([C@@H]1CCCN1)N1CCn2cc(-c3ccccc3)nc2[C@@H]1CC1CCCCC1 | 14.2 | 27.4 | 63.4 |  |
| CC(C)C[C@@H]1c2nc(-c3ccccc3)cn2CCN1C(=O)[C@@H](N)Cc1ccc(O)cc1 | 3.7 | > 100 | > 100 |  |
